Results taken from ChEMBL document CHEMBL2150846, “Optimization of an ether series of mGlu5 positive allosteric modulators: molecular determinants of MPEP-site interaction crossover” (Bioorg Med Chem Lett, 2012).
Active and inactive are the calls of the source. The calls are words filed in the database; no cut-off is given here.

Legend:
[1] = target: T1, Metabotropic glutamate receptor 5 (Rattus norvegicus, UniProt P31424); assay: Positive allosteric modulation of rat mGluR5 expressed in human HEK293 cells assessed as calcium mobilization; format: functional, cell-based
In short: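 Calcium mobilization in HEK293 cells expressing rat mGlu5, used to obtain functional EC50. pEC50 is the mean of three independent determinations, with coefficient of variation <0.05.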

[2] = target: T1, Metabotropic glutamate receptor 5; assay: Displacement of [3H]methoxyPEPy from rat mGluR5 expressed in human HEK293 cells after 1 hr by scintillation counter; format: cell-based
[3] = target: Metabotropic glutamate receptor 5 (Rattus norvegicus) (UniProt P31424); assay: Displacement of [3H]methoxyPEPy from rat mGluR5 expressed in human HEK293 cells at 10 uM after 1 hr by scintillation counter; format: cell-based
In short: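 Single-concentration binding to the MPEP site, read as % displacement of [3H]methoxyPEPy at 10 μM test compound. Values are the average of two determinations.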

[4] = test system: Brain; assay: Fraction unbound in rat brain; format: ADME, tissue-based
[5] = test system: Plasma; assay: AUC in rat plasma at 10 mg/kg, po; format: ADME, organism-based; parameters: dose 10 mg/kg, route oral; conditions: in vivo
In short: (§1)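 Rats were dosed orally at 10 mg/kg in 20% β-CD. Snapshot drug levels were taken in portal vein, plasma and brain at 0.5, 1.0, 3.0 and 6.0 h. AUC, brain/plasma ratio, Cmax, Tmax and Vss were derived from these levels.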

[6] = test system: Brain; assay: Ratio of AUC in rat brain to AUC in rat plasma at 10 mg/kg, po; format: ADME, organism-based; parameters: dose 10 mg/kg, route oral; in short: as §1
[7] = Plasma protein binding in human plasma
[8] = target: Metabotropic glutamate receptor 4 (Homo sapiens, UniProt Q14833); assay: Positive allosteric modulation of mGluR4
[9] = target: T2, Metabotropic glutamate receptor 5 (Homo sapiens, UniProt P41594); assay: Positive allosteric modulation of human mGlu5 expressed in HEK293 cells relative to glutamate; format: cell-based
Target sequence in this assay (P41594 21-1212 limits assumed): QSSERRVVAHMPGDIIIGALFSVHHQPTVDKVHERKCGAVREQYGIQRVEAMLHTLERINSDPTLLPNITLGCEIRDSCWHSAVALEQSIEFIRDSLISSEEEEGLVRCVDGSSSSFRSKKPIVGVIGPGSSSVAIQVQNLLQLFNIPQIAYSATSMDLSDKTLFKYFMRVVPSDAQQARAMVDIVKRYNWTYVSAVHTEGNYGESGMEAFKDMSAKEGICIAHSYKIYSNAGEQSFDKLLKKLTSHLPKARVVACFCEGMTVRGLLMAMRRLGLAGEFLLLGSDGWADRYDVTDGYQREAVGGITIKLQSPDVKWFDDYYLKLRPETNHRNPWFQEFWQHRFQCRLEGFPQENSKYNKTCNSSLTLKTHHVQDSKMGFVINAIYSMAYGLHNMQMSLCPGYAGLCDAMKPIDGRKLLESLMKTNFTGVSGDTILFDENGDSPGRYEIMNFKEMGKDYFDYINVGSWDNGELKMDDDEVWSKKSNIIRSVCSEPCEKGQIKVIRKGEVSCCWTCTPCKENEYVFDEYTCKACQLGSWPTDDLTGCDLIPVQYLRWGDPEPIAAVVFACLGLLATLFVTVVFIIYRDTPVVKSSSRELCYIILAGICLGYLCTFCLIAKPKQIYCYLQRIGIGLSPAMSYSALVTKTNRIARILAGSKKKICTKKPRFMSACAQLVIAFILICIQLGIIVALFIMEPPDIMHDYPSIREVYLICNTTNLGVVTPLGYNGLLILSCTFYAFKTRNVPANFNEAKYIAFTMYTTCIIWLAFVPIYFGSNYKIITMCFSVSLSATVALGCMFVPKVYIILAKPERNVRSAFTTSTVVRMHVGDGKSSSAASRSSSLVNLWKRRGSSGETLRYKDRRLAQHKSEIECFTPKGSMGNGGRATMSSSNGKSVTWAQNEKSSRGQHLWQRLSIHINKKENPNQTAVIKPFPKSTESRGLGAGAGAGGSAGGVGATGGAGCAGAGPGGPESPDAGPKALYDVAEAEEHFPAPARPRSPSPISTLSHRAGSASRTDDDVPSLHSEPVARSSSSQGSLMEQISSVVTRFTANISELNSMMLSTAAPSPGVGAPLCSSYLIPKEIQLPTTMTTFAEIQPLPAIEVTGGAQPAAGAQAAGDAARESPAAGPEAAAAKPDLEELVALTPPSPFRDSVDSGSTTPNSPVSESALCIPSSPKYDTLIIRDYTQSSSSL

[10] = target: Metabotropic glutamate receptor 8 (Homo sapiens, UniProt O00222); assay: Positive allosteric modulation of mGluR8
[11] = Solubility of the compound in fasted state simulated intestinal fluid; format: physicochemical
[12] = AUC in rat brain at 10 mg/kg, po; format: ADME, organism-based; parameters: dose 10 mg/kg, route oral; in short: as §1
[13] = target: Metabotropic glutamate receptor 5 (Rattus norvegicus) (UniProt P31424); assay: Positive allosteric modulation of wild type rat mGlu5 expressed in human HEK293 cells assessed as glutamate concentration response curve at 1 uM; format: cell-based
[14] = test system: Brain; assay: Tmax in rat brain at 10 mg/kg, po; format: ADME, organism-based; parameters: dose 10 mg/kg, route oral; conditions: in vivo; in short: as §1
[15] = target: Metabotropic glutamate receptor 2 (Homo sapiens, UniProt Q14416); assay: Positive allosteric modulation of mGluR2
[16] = Plasma protein binding in rat plasma
[17] = test system: Metabotropic glutamate receptor 5 (Rattus norvegicus), P31424 [A809V]; assay: Positive allosteric modulation of wild type rat mGlu5 receptor A809V mutant expressed in human HEK293 cells assessed as glutamate concentration response curve at 1 uM; format: cell-based
[18] = target: Metabotropic glutamate receptor 1 (Homo sapiens, UniProt Q13255); assay: Positive allosteric modulation of mGluR1
[19] = test system: Rattus norvegicus; assay: Volume of distribution at steady state in rat at 10 mg/kg, po; format: ADME, organism-based; parameters: dose 10 mg/kg, route oral; conditions: in vivo; in short: as §1
[20] = target: Metabotropic glutamate receptor 3 (Homo sapiens, UniProt Q14832); assay: Positive allosteric modulation of mGluR3
[21] = test system: Metabotropic glutamate receptor 5 (Rattus norvegicus), P31424 [T780A]; assay: Positive allosteric modulation of wild type rat mGlu5 receptor T780A mutant expressed in human HEK293 cells assessed as glutamate concentration response curve at 1 uM; format: cell-based
[22] = target: T2, Metabotropic glutamate receptor 5; assay: Positive allosteric modulation of human mGluR5 expressed in HEK293 cells assessed as calcium mobilization; format: functional, cell-based
Target sequence in this assay (P41594 whole entry): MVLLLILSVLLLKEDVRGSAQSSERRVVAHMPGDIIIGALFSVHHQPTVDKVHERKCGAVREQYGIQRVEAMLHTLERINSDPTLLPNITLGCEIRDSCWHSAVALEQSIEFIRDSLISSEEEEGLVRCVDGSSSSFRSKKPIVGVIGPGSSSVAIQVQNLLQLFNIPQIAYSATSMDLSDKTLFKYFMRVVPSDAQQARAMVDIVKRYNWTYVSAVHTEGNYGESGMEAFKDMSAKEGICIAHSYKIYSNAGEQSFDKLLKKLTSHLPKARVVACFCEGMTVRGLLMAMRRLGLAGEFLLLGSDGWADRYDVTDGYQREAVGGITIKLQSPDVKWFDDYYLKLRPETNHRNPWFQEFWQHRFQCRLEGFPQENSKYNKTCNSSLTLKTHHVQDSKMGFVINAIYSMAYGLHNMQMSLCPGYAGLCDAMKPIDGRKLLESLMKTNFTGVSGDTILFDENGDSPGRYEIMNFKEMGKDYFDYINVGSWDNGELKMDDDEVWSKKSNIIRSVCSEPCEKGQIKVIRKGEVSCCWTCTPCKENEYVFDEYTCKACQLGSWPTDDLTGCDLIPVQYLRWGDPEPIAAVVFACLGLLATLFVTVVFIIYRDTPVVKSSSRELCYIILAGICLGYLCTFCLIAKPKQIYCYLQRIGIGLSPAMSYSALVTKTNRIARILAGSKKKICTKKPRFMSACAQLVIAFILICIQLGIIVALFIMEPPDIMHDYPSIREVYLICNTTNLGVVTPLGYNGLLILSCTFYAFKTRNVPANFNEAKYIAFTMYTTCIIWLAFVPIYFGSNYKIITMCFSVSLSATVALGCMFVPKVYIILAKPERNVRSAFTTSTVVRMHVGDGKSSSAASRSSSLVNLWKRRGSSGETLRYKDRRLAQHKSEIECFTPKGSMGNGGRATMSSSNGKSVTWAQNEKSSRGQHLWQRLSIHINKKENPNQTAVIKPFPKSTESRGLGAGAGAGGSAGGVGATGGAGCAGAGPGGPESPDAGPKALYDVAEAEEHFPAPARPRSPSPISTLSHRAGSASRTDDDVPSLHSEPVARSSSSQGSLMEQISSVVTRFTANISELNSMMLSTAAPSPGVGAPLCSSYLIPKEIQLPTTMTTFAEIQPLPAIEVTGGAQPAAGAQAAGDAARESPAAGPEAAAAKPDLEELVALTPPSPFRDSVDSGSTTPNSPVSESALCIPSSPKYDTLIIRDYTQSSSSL

[23] = Drug uptake in rat brain after 90 mins; format: ADME, tissue-based; conditions: read-out: Drug uptake
[24] = test system: Rattus norvegicus; assay: Antipsychotic activity in rat assessed as reversal of amphetamine-induced hyperlocomotion at 100 mg/kg, po; format: functional, organism-based; parameters: dose 100 mg/kg
In short: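 Rats given amphetamine to induce hyperlocomotion received the test agent orally at 100 mg/kg in 20% β-CD vehicle. Reversal of locomotor activity was measured.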

[25] = target: Metabotropic glutamate receptor 7 (Homo sapiens, UniProt Q14831); assay: Positive allosteric modulation of mGluR7
[26] = Cmax in rat brain at 10 mg/kg, po; format: ADME, organism-based; parameters: dose 10 mg/kg, route oral; in short: as §1
[27] = target: Metabotropic glutamate receptor 6 (Homo sapiens, UniProt O15303); assay: Positive allosteric modulation of mGluR6
[28] = target: Metabotropic glutamate receptor 5 (Rattus norvegicus) (UniProt P31424); assay: Positive allosteric modulation of rat mGlu5 expressed in human HEK293 cells relative to glutamate; format: cell-based
[29] = test system: Metabotropic glutamate receptor 5 (Rattus norvegicus), P31424 [P654F]; assay: Positive allosteric modulation of wild type rat mGlu5 receptor P654F mutant expressed in human HEK293 cells assessed as glutamate concentration response curve at 1 uM; format: cell-based
[30] = Terminal half life in rat at 1 mg/kg, iv and 10 mg/kg, po; format: ADME, organism-based; conditions: in vivo, read-out: beta t1/2 (converted)
In short: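 Non-crossover rat PK study with 1 mg/kg IV dosing and 10 mg/kg PO dosing in 20% β-CD. Plasma clearance and terminal half-life were determined.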

T1 sequence (P31424 whole entry): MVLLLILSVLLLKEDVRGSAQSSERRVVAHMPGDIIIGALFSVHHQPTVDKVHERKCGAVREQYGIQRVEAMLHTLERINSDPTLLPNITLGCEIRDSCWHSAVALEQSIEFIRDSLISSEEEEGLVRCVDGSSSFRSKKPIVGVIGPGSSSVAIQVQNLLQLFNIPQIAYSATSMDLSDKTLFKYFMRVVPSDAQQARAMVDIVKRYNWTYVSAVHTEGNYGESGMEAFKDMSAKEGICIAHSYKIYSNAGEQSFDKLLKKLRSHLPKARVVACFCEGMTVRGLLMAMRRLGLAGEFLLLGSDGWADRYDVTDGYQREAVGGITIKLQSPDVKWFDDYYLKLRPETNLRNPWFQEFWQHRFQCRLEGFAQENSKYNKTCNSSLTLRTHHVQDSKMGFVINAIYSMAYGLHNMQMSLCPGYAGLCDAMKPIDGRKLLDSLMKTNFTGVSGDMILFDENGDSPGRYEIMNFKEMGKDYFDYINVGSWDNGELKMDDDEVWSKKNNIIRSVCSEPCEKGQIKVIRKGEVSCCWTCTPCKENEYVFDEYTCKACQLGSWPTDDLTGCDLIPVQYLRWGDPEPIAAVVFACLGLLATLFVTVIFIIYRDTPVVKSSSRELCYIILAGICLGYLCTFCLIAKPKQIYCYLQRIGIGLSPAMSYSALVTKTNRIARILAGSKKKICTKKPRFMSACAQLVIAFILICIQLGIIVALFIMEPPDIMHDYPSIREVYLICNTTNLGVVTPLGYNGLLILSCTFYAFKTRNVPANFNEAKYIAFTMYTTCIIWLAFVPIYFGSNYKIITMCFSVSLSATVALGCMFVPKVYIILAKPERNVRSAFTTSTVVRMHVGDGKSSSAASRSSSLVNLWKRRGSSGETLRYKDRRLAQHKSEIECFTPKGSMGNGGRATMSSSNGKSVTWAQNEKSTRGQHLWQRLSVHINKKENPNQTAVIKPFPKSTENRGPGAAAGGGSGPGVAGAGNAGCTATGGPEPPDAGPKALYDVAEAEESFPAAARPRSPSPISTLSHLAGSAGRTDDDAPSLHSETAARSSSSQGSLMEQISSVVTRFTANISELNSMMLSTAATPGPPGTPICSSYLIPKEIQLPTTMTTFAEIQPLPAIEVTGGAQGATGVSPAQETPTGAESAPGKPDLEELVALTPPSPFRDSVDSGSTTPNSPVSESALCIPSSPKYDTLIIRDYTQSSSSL
Sequence of Metabotropic glutamate receptor 5 (Rattus norvegicus) (P31424 21-1203 limits assumed): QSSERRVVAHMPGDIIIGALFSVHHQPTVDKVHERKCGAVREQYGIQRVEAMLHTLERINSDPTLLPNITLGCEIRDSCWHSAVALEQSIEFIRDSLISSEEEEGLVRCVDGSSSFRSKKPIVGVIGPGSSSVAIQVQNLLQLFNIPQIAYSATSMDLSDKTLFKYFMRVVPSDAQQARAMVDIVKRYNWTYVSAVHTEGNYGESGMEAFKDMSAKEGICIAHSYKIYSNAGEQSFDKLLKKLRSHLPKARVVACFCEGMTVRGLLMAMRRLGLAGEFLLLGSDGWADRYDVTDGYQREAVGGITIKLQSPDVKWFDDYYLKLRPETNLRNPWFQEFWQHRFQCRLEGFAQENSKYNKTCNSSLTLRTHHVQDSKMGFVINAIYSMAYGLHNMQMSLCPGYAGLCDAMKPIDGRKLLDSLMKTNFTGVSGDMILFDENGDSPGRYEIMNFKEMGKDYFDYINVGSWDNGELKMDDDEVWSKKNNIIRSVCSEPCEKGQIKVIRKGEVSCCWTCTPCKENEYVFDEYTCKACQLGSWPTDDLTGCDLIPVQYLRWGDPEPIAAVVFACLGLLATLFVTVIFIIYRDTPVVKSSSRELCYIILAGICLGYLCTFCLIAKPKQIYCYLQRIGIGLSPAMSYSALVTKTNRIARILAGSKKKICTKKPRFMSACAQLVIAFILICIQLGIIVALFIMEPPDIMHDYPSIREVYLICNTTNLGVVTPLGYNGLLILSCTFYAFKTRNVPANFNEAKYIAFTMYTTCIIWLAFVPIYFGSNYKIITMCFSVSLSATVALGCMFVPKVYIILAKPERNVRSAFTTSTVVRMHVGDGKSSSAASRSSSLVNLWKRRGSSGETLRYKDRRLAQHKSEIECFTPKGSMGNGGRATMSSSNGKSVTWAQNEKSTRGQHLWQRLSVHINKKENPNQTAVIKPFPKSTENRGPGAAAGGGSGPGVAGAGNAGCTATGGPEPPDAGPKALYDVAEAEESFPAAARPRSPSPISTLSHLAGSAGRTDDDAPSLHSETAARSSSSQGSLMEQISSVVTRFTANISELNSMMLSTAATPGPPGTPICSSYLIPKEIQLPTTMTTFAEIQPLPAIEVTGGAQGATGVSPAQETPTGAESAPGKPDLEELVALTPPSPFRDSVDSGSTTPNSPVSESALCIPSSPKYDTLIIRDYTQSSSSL
Sequence of Metabotropic glutamate receptor 5 (Rattus norvegicus), P31424 [A809V] (P31424 whole entry A809V): as the sequence (P31424 whole entry) above, with A809V counted along it
Sequence of Metabotropic glutamate receptor 5 (Rattus norvegicus), P31424 [P654F] (P31424 whole entry P654F): as the sequence (P31424 whole entry) above, with P654F counted along it
Sequence of Metabotropic glutamate receptor 5 (Rattus norvegicus), P31424 [T780A] (P31424 whole entry T780A): as the sequence (P31424 whole entry) above, with T780A counted along it

O=C(NC1CCOCC1)c1ccc(OCc2cccc(F)c2)nc1
EC50 ([1]; read-out: pEC50 (converted)): 1620 nM

O=C(NC1CCCCC1)c1ccc(OCc2cccc(F)c2)nc1
EC50 ([1]; read-out: EC50): 29 nM

CCC(C)COc1ccc(C(=O)NC2CCCCC2)cn1 (racemic)
EC50 ([1]; read-out: EC50): 1080 nM

CCCCOc1ccc(C(=O)Nc2ccc(F)cc2F)cc1
EC50 ([1]; hek293, read-out: EC50): 33 nM
Ki [2]: > 100000 nM

CCCCCOc1ccc(C(=O)NC2CCCCC2)cn1
EC50 ([1]; read-out: EC50): 449 nM

O=C(NC1CCCCC1)c1ccc(OCC2CCCC2)nc1
EC50 ([1]; read-out: EC50): 446 nM
Activity [3]: 0%

CCCOc1ccc(C(=O)NC2CCCCC2)cn1
EC50 ([1]; hek293): Not Active

CCCCOc1ccc(C(=O)NC2CCCCC2)cn1
EC50 ([1]; read-out: EC50): 2490 nM
Activity [3]: 27%

O=C(NC1CCCCC1)c1ccc(OCc2ccc(F)cc2)nc1
EC50 ([1]; read-out: EC50): 251 nM

O=C(NC1CCC1)c1ccc(OCc2ccccc2)nc1
EC50 ([1]; read-out: EC50): 297 nM

CCCCOc1ccc(C(=O)N(C)c2ccc(F)cc2F)cc1
EC50 ([1]; hek293): Not Active

CC(C)CCOc1ccc(C(=O)NC2CCCCC2)cn1
EC50 ([1]; read-out: EC50): 1140 nM

O=C(N[C@@H](C1CC1)C(F)(F)F)c1ccc(OCc2cccc(F)c2)nc1
EC50 ([1]; read-out: EC50): 83 nM
EC50 ([1]; read-out: pEC50 (converted)): 85.1 nM

C[C@@H](NC(=O)c1ccc(OCc2cccc(F)c2)nc1)C(C)(C)C
Fu [4]: 1%
AUC [5]: 23 µM·h
Ratio AUC [6]: 0.05
PPB [7]: ≥ 0.99
EC50 [8]: > 10000 nM
Emax [9]: 86%
fold change (FC) [9]: 10
EC50 [10]: > 10000 nM
solubility [11]: < 20 µg/mL
AUC [12]: 1.2 µM·h
fold change (FC) [13]: 5
Tmax [14]: 0.5 h
EC50 [15]: > 10000 nM
PPB [16]: ≥ 0.99
Activity [17]: inactive
EC50 [18]: > 10000 nM
Vdss [19]: 2.3 L/kg
EC50 [20]: > 10000 nM
Activity [21]: inactive
EC50 [22]: 70 nM
Ki [2]: 153 nM
concentration at 1.5 h [23]: 7.4 µM
Activity [24]: Active
EC50 [25]: > 10000 nM
Cmax [26]: 0.435 µM
EC50 [27]: > 10000 nM
Emax [28]: 83%
fold change (FC) [28]: 8.2
Activity [29]: inactive
half-life [30]: 5 h

CCCCOc1ccc(C(=O)Nc2ccc(F)cn2)cn1
EC50 ([1]; read-out: EC50): 1900 nM
Activity [3]: 9.5%

O=C(NC1CCOCC1)c1ccc(OCc2ccccc2)nc1
EC50 ([1]; read-out: EC50): 3810 nM

CC(C)(C)NC(=O)c1ccc(OCc2cccc(F)c2)nc1
EC50 ([1]; read-out: EC50): 136 nM

O=C(NC1CCC1)c1ccc(C#Cc2cccc(F)c2)nc1
EC50 ([1]; read-out: EC50): 16 nM
Ki [2]: 195 nM

C[C@@H](NC(=O)c1ccc(OCc2cccc(F)c2)cc1)C(C)(C)C
Emax [9]: 70%
EC50 [22]: 180 nM

CCCCOc1ccc(C(=O)NC2CCCCC2)cc1
EC50 ([1]; read-out: EC50): 607 nM
Activity [3]: 12%

O=C(NC1CCC1)c1ccc(OCc2cccc(F)c2)nc1
EC50 ([1]; read-out: EC50): 300 nM

CCCCOc1ccc(C(=O)Nc2ccc(F)cc2F)cn1
EC50 ([1]; read-out: EC50): 725 nM
Activity [3]: 5%

O=C(NC1CCCCC1)c1ccc(OCc2ccccc2)nc1
EC50 ([1]; read-out: EC50): 34 nM
Activity [3]: 21%

O=C(NC1CCCCC1)c1ccc(OCC2CC2)nc1
EC50 ([1]; hek293): Not Active

C[C@H](NC(=O)c1ccc(OCc2cccc(F)c2)nc1)C1CCCCC1
EC50 ([1]; read-out: EC50): 167 nM

C[C@@H](NC(=O)c1ccc(OCc2cccc(F)c2)nc1)C1CCCCC1
EC50 ([1]; read-out: EC50): 15 nM

CCCCOc1ccc(C(=O)Nc2ncc(F)cc2F)cc1
EC50 ([1]; read-out: EC50): > 10000 nM
Activity [3]: 0%

CCCC(C)Oc1ccc(C(=O)NC2CCCCC2)cn1 (stereo unspecified)
EC50 ([1]; hek293): Not Active

CCCCOc1ccc(C(=O)NC2CCC2)cc1
EC50 ([1]; read-out: EC50): 5170 nM
Activity [3]: 6.5%

O=C(NC1COC1)c1ccc(OCc2cccc(F)c2)nc1
EC50 ([1]; hek293): Not Active
